Calls of active or inactive are those of the source. The calls are words filed in the database; no cut-off is given here.
What was measured:
Salmonella typhimurium [1] = experiment: Genotoxicity in Salmonella typhimurium TA1537 assessed as number of revertant colonies per plate at 80 ug/plate after 20 mins in absence of S9 fraction by Ames test (reference value: 9); assay type: toxicity, organism-based; conditions: salmonella enterica subsp. enterica serovar typhimurium
Escherichia coli [2] = experiment: Inhibition of glutaminase activity of Escherichia coli asparagine synthetase B at 0.1 mM using L-glutamine as substrate after 30 to 120 mins in presence of L-glutamate dehydrogenase and NAD+
In short: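 Enzyme (60 µg) preincubated at 30 °C with inhibitor in 100 mM Tris-HCl pH 7.5, 8 mM MgCl2, 100 mM NaCl, 0.5 mM DTT. Aliquots taken at 30 and 120 min. Glutaminase reaction: 100 mM EPPS pH 8, 20 mM L-Gln, 37 °C for 10 min, then TCA quench. Glutamate read as NADH via glutamate dehydrogenase in glycine–hydrazine pH 9 with ADP and NAD+.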

Homo sapiens = species: Homo sapiens; experiment: Irreversible inhibition of human GGT using gamma-Glu-AMC as substrate assessed as association rate constant by […] analysis
In short: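 The enzyme source was a commercial human GGT preparation carrying bovine serum albumin as stabilizer (GGT <1% of protein). Hydrolytic activity was followed with γ-Glu-AMC as substrate. Irreversible inactivation was expressed as kon, the second-order rate constant for the inhibitor–enzyme reaction.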

Escherichia coli K-12 = experiment: Irreversible inhibition of Escherichia coli K-12 SH642 GGT using gamma-Glu-AMC as substrate assessed as association rate constant by […] analysis
In short: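 GGT was purified from the periplasmic fraction of recombinant E. coli K-12 SH642. Hydrolytic activity was followed with γ-Glu-AMC as substrate. Irreversible inactivation was expressed as kon, the second-order rate constant for the inhibitor–enzyme reaction.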

Salmonella typhimurium [3] = experiment: Genotoxicity in Salmonella typhimurium TA100 assessed as number of revertant colonies per plate at 1 ug/plate after 20 mins in presence of S9 fraction by Ames test (reference value: 142); assay type: toxicity, organism-based; conditions: salmonella enterica subsp. enterica serovar typhimurium
Salmonella typhimurium [4] = experiment: Genotoxicity in Salmonella typhimurium TA1535 assessed as number of revertant colonies per plate at 2 ug/plate after 20 mins in presence of S9 fraction by Ames test (reference value: 13); assay type: toxicity, organism-based; conditions: salmonella enterica subsp. enterica serovar typhimurium
Escherichia coli [5] = experiment: Genotoxicity in Escherichia coli WP2uvrA assessed as number of revertant colonies per plate at 10 ug/plate after 20 mins in presence of S9 fraction by Ames test (reference value: 26); assay type: toxicity; conditions: s9, 20 min
Salmonella typhimurium [6] = experiment: Genotoxicity in Salmonella typhimurium TA98 assessed as number of revertant colonies per plate at 0.5 ug/plate after 20 mins in presence of S9 fraction by Ames test (reference value: 26); assay type: toxicity, organism-based; conditions: salmonella enterica subsp. enterica serovar typhimurium
Salmonella typhimurium [7] = experiment: Genotoxicity in Salmonella typhimurium TA1537 assessed as number of revertant colonies per plate at 2 ug/plate after 20 mins in presence of S9 fraction by Ames test (reference value: 15); assay type: toxicity, organism-based; conditions: salmonella enterica subsp. enterica serovar typhimurium
[8] = Cytotoxicity against CHL cells assessed as structural aberrations at 0.05 ug/ml preincubated for 6 hrs followed by 18 hrs incubation in fresh medium in absence of S9 fraction by Giemsa-staining-based microscopic analysis; assay type: toxicity, cell-based, Cricetulus griseus; conditions: chinese hamster
[9] = Cytotoxicity against CHL cells assessed as chromatid gap at 0.05 ug/ml preincubated for 6 hrs followed by 18 hrs incubation in fresh medium in absence of S9 fraction by Giemsa-staining-based microscopic analysis; assay type: toxicity, cell-based, Cricetulus griseus; conditions: chinese hamster
[10] = Cytotoxicity against CHL cells assessed as structural aberrations at 0.05 ug/ml after 24 hrs by Giemsa-staining-based microscopic analysis; assay type: toxicity, cell-based, Cricetulus griseus; conditions: chinese hamster
[11] = Cytotoxicity against CHL cells assessed as chromatid gap at 0.05 ug/ml after 24 hrs by Giemsa-staining-based microscopic analysis; assay type: toxicity, cell-based, Cricetulus griseus; conditions: chinese hamster
[12] = Cytotoxicity against CHL cells assessed as number of cells with numerical aberrations at 0.05 ug/ml preincubated for 6 hrs followed by 18 hrs incubation in fresh medium in absence of S9 fraction by Giemsa-staining-based microscopic analysis relative to control; assay type: toxicity, cell-based, Cricetulus griseus; conditions: chinese hamster
[13] = Cytotoxicity against CHL cells assessed as number of cells with numerical aberrations at 0.05 ug/ml after 24 hrs by Giemsa staining-based microscopic analysis relative to control; assay type: toxicity, cell-based, Cricetulus griseus; conditions: chinese hamster
[14] = Cytotoxicity against CHL cells assessed as structural aberrations at 20 ug/ml preincubated for 6 hrs followed by 18 hrs incubation in fresh medium in presence of S9 fraction by Giemsa-staining-based microscopic analysis; assay type: toxicity, cell-based, Cricetulus griseus; conditions: chinese hamster
[15] = Cytotoxicity against CHL cells assessed as chromatid gap at 20 ug/ml preincubated for 6 hrs followed by 18 hrs incubation in fresh medium in presence of S9 fraction by Giemsa-staining-based microscopic analysis; assay type: toxicity, cell-based, Cricetulus griseus; conditions: chinese hamster
[16] = Cytotoxicity against CHL cells assessed as number of cells with numerical aberrations at 20 ug/ml preincubated for 6 hrs followed by 18 hrs incubation in fresh medium in presence of S9 fraction by Giemsa staining-based microscopic analysis relative to control; assay type: toxicity, cell-based, Cricetulus griseus; conditions: chinese hamster
Salmonella typhimurium [17] = experiment: Genotoxicity in Salmonella typhimurium TA98 assessed as number of revertant colonies per plate at 1 ug/plate after 20 mins in absence of S9 fraction by Ames test (reference value: 21); assay type: toxicity, organism-based; conditions: salmonella enterica subsp. enterica serovar typhimurium
[18] = Hydrolytic stability of the compound in D2O assessed as formation of monomethyl phosphonate and phenol at 23 degC after 28 days by 31P NMR spectroscopy; assay type: physicochemical; conditions: 672 h
[19] = Hydrolytic stability of the compound in D2O assessed as formation of monomethyl phosphonate and phenol at 23 degC up to 28 days by 31P NMR spectroscopy; assay type: physicochemical; conditions: 672 h

Structure (SMILES): Nc1c2ccccc2nc2ccccc12 [AMINACRINE]
- Activity (Salmonella typhimurium [1]): 320

Structure (SMILES): N[C@H](C(=O)O)[C@@H]1CC(Cl)=NO1
- inhibition (Escherichia coli [2]): Active

Structure (SMILES): COP(=O)(CCC(N)C(=O)O)Oc1cccc(CC(N)=O)c1 (mixture of isomers)
- K (Homo sapiens): 1.9 M⁻¹ s⁻¹
- K (Escherichia coli K-12): 400 M⁻¹ s⁻¹

Structure (SMILES): CCOC(=O)Cc1cccc(OP(=O)(CCC(N)C(=O)O)OC)c1 (mixture of isomers)
- K (Homo sapiens): 1.2 M⁻¹ s⁻¹
- K (Escherichia coli K-12): 120 M⁻¹ s⁻¹

Structure (SMILES): Nc1ccc2cc3ccccc3cc2c1 [2-AMINOANTHRACENE]
- Activity (Salmonella typhimurium [3]): 694
- Activity (Salmonella typhimurium [4]): 299
- Activity (Escherichia coli [5]): 495
- Activity (Salmonella typhimurium [6]): 421
- Activity (Salmonella typhimurium [7]): 154

Structure (SMILES): CO[C@@]12[C@H](COC(N)=O)C3=C(C(=O)C(C)=C(N)C3=O)N1C[C@@H]1N[C@@H]12 [MITOMYCIN]
- Activity [8]: 40%
- Activity [9]: 3%
- Activity [10]: 40%
- Activity [11]: 0%
- Activity [12]: 2%
- Activity [13]: 0%

Structure (SMILES): COP(=O)(CCC(N)C(=O)O)Oc1cccc(CCC(=O)O)c1 (mixture of isomers)
- K (Homo sapiens): 7.7 M⁻¹ s⁻¹
- K (Escherichia coli K-12): 71 M⁻¹ s⁻¹

Structure (SMILES): NC(CCP(=O)(Oc1ccccc1)Oc1cccc(CC(=O)O)c1)C(=O)O (mixture of isomers)
- K (Homo sapiens): 40 M⁻¹ s⁻¹

Structure (SMILES): c1ccc2c(c1)cc1ccc3cccc4ccc2c1c34 [BENZO[DEF]CHRYSENE]
- Activity [14]: 46%
- Activity [15]: 6%
- Activity [16]: 1%

Structure (SMILES): COP(=O)(CCC(N)C(=O)O)Oc1ccccc1 (stereo not drawn)
- K (Homo sapiens): 0.4 M⁻¹ s⁻¹
- K (Escherichia coli K-12): 120 M⁻¹ s⁻¹

Structure (SMILES): COP(=O)(CCC(N)C(=O)O)Oc1ccc(C(=O)O)cc1 (mixture of isomers)
- K (Homo sapiens): 5.2 M⁻¹ s⁻¹
- K (Escherichia coli K-12): 3200 M⁻¹ s⁻¹

Structure (SMILES): NC(CCP(=O)(Oc1ccccc1)Oc1ccccc1)C(=O)O (racemic)
- K (Homo sapiens): 0.41 M⁻¹ s⁻¹
- K (Escherichia coli K-12): 27.8 M⁻¹ s⁻¹

Structure (SMILES): O=[N+]([O-])c1ccc2c(c1)Cc1ccccc1-2 [2-NITROFLUORENE]
- Activity (Salmonella typhimurium [17]): 442

Structure (SMILES): COP(=O)(CCC(N)C(=O)O)Oc1cccc([N+](=O)[O-])c1 (mixture of isomers)
- K (Homo sapiens): 49 M⁻¹ s⁻¹
- K (Escherichia coli K-12): 5100 M⁻¹ s⁻¹
- Stability [18]: Unstable

Structure (SMILES): COP(=O)(CCC(N)C(=O)O)Oc1ccc(CC(=O)O)cc1 (stereo not drawn)
- K (Homo sapiens): 0.33 M⁻¹ s⁻¹
- K (Escherichia coli K-12): 210 M⁻¹ s⁻¹
- Stability [19]: Stable

Structure (SMILES): COP(=O)(CCC(N)C(=O)O)Oc1cccc(C(=O)O)c1 (mixture of isomers)
- K (Homo sapiens): 1.6 M⁻¹ s⁻¹
- K (Escherichia coli K-12): 450 M⁻¹ s⁻¹
